ChEMBL document CHEMBL1629439, “High-throughput identification of antibacterials against methicillin-resistant Staphylococcus aureus (MRSA) and the transglycosylase” (Bioorg Med Chem, 2010)
≈ marks a conversion by molar mass, not a printed value.

Tests used:
[1] = Displacement of fluorescein-labeled moenomycin from transglycosylase at 100 uM after 30 mins by fluorescence anisotropy binding assay
[2] = test system: Staphylococcus aureus; assay: Antimicrobial activity against oxacillin- and methicillin-resistant Staphylococcus aureus isolate Sa-OXA-R2 after 18 to 24 hrs by alamar blue assay; type: functional
Summary of the method: (§1)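 Broth microdilution per NCCLS standard, Mueller-Hinton broth, 8-point twofold dilutions; exponentially growing cells at 5 10^5 cells/ml with compound, 18–24 h at 37 C; 20% Alamar blue added, fluorescence read; MIC90 taken as lowest concentration preventing at least 90% growth.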

[3] = test system: Staphylococcus aureus; assay: Antimicrobial activity against methicillin-resistant Staphylococcus aureus ATCC 33592 after 18 to 24 hrs by alamar blue assay; type: functional
Summary of the method: as §1

[4] = test system: Mycolicibacterium smegmatis; assay: Antimicrobial activity against Mycobacterium smegmatis BCRC 11565 after 18 to 24 hrs by alamar blue assay; type: functional
Summary of the method: (§2)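 Broth microdilution per NCCLS in Mueller-Hinton broth, 8-point twofold dilutions, 384-well format. Exponential-phase cells at 5 × 10^5 cells/ml incubated with compound 18–24 h at 37 °C, then 20% Alamar blue added and fluorescence read. MIC90 taken as the lowest concentration preventing at least 90% bacterial growth.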

[5] = test system: Staphylococcus aureus; assay: Antimicrobial activity against Staphylococcus aureus ATCC 29213 after 18 to 24 hrs by alamar blue assay
[6] = test system: Stenotrophomonas maltophilia; assay: Antimicrobial activity against Stenotrophomonas maltophilia ATCC 13637 after 18 to 24 hrs by alamar blue assay; type: functional
Summary of the method: as §2

[7] = test system: Pseudomonas aeruginosa; assay: Antimicrobial activity against Pseudomonas aeruginosa ATCC 25619 after 18 to 24 hrs by alamar blue assay; type: functional
Summary of the method: as §2

[8] = test system: Acinetobacter baumannii; assay: Antimicrobial activity against Acinetobacter baumannii ATCC 49139 after 18 to 24 hrs by alamar blue assay; type: functional
Summary of the method: as §2

[9] = test system: Staphylococcus aureus; assay: Antimicrobial activity against methicillin-resistant Staphylococcus aureus isolate NTUH4722 after 18 to 24 hrs by alamar blue assay; type: functional
Summary of the method: as §1

[10] = test system: Bacillus subtilis; assay: Antimicrobial activity against Bacillus subtilis ATCC 23857 after 18 to 24 hrs by alamar blue assay; type: functional
Summary of the method: as §2

[11] = test system: Serratia marcescens; assay: Antimicrobial activity against Serratia marcescens ATCC 14756 after 18 to 24 hrs by alamar blue assay; type: functional
Summary of the method: as §2

[12] = Inhibition of transglycosylase assessed as inhibition of NBD- labelled lipid II polymerization at 100 uM
Summary of the method: (§3)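 100 µM NBD-labelled lipid II incubated 30 min with full-length PBP (EC, SA or Mtb) and 10 ng/µl N-acetylmuramidase in 50 mM Tris-HCl pH 8.0, 10 mM MgCl2, 0.1% Triton X-100, 10% DMSO, 15% MeOH. Supernatant run on anion-exchange HPLC with 20 mM–0.5 M ammonium acetate gradient. Inhibition calculated from substrate peak-area percentage. IC50 determined. S. aureus strains share one SA enzyme.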

[13] = test system: Escherichia coli; assay: Antimicrobial activity against Escherichia coli ATCC […] after 18 to 24 hrs by alamar blue assay; type: functional
Summary of the method: as §2

[14] = Inhibition of transglycosylase assessed as inhibition of NBD- labelled lipid II polymerization
Summary of the method: as §3

[15] = test system: Staphylococcus aureus; assay: Antimicrobial activity against wild-type Staphylococcus aureus ATCC 29213 after 18 to 24 hrs by alamar blue assay
[16] = Inhibition of transglycosylase in Staphylococcus aureus ATCC 29213 assessed as inhibition of NBD- labelled lipid II polymerization
Summary of the method: as §3

[17] = Inhibition of transglycosylase in Escherichia coli ATCC […] assessed as inhibition of NBD- labelled lipid II polymerization
Summary of the method: as §3

[18] = Displacement of fluorescein-labeled moenomycin from transglycosylase in Escherichia coli ATCC […] assessed as inhibition of lipid II polymerization after 30 mins by fluorescence anisotropy binding assay; design: species or system Staphylococcus aureus
Summary of the method: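 Full-length bifunctional PBP (TGase) at 10 µg/ml mixed with 100 nM fluorescent moenomycin in 10 mM Tris, 100 mM NaCl, pH 8.0, in 1536-well plates. 1 µl of 1 mM compound stock added. 10 µM moenomycin and 2.5% DMSO served as positive and negative controls. After 30 min, drop in fluorescence anisotropy read. Ki derived from Kd and IC50. Same SA enzyme serves all S. aureus strains.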

[19] = Inhibition of transglycosylase in Staphylococcus aureus ATCC 33592 assessed as inhibition of NBD- labelled lipid II polymerization
Summary of the method: as §3

[20] = Inhibition of transglycosylase in Staphylococcus aureus isolate NTUH4722 assessed as inhibition of NBD- labelled lipid II polymerization
Summary of the method: as §3

[21] = Inhibition of transglycosylase in Staphylococcus aureus isolate Sa-OXA-R2 assessed as inhibition of NBD- labelled lipid II polymerization
Summary of the method: as §3

[22] = Staphylococcus aureus, ATCC 33592, read-out: MIC
[23] = Mycolicibacterium smegmatis, BCRC 11565, read-out: MIC
[24] = Stenotrophomonas maltophilia, ATCC 13637, read-out: MIC
[25] = Pseudomonas aeruginosa, ATCC 25619, read-out: MIC
[26] = Acinetobacter baumannii, ATCC 49139, read-out: MIC
[27] = Serratia marcescens, ATCC 14756, read-out: MIC
[28] = Escherichia coli, read-out: MIC

Compound: O=C(Nc1ccc(Cl)c(Cl)c1)c1cc(Cl)cc(Cl)c1O [3,3',4',5-TETRACHLOROSALICYLANILIDE]
- inhibition [1]: 90%
- MIC [2]: 1 µg/mL (≈ 2.85 µM)
- MIC [3, 22]: 1 µg/mL (≈ 2.85 µM)
- MIC [4, 23]: 0.5 µg/mL (≈ 1.42 µM)
- MIC [5]: 0.25 µg/mL (≈ 0.712 µM)
- MIC [6, 24]: 16 µg/mL (≈ 45.6 µM)
- MIC [7, 25]: 16 µg/mL (≈ 45.6 µM)
- MIC [8, 26]: 16 µg/mL (≈ 45.6 µM)
- MIC [9]: 1 µg/mL (≈ 2.85 µM)
- MIC [10]: < 0.03 µg/mL
- MIC [11, 27]: 16 µg/mL (≈ 45.6 µM)
- inhibition [12]: 0%
- MIC [13, 28]: 8 µg/mL (≈ 22.8 µM)

Compound: CCn1cc(C(=O)O)c(=O)c2cc(F)c(N3CCN(C(=O)c4cccc(C)c4)CC3)cc21
- inhibition [1]: 93%
- inhibition [12]: 0%

Compound: O=C(Nc1cc(Cl)ccc1Oc1ccccc1)c1cc(Br)cc(Br)c1O
- IC90 [14]: 50 µM
- inhibition [1]: 97%
- MIC [2]: 0.5 µg/mL (≈ 1 µM)
- MIC [3, 22]: 0.25 µg/mL (≈ 0.502 µM)
- MIC [4, 23]: 0.5 µg/mL (≈ 1 µM)
- MIC [5]: 0.5 µg/mL (≈ 1 µM)
- MIC [6, 24]: 16 µg/mL (≈ 32.2 µM)
- MIC [7, 25]: 16 µg/mL (≈ 32.2 µM)
- MIC [8, 26]: 16 µg/mL (≈ 32.2 µM)
- MIC [9]: 0.5 µg/mL (≈ 1 µM)
- MIC [10]: < 0.03 µg/mL
- MIC [11, 27]: 16 µg/mL (≈ 32.2 µM)
- inhibition [12]: 100%
- MIC [13, 28]: 8 µg/mL (≈ 16.1 µM)

Compound: O=C(Nc1ccc(Cl)c(Cl)c1)c1cc(Cl)ccc1NS(=O)(=O)c1ccc(Cl)cc1
- inhibition [1]: 98%
- MIC [2]: 0.25 µg/mL (≈ 0.51 µM)
- MIC [3, 22]: 0.25 µg/mL (≈ 0.51 µM)
- MIC [4, 23]: > 64 µg/mL
- MIC [5]: 0.25 µg/mL (≈ 0.51 µM)
- MIC [6, 24]: > 256 µg/mL
- MIC [7, 25]: > 256 µg/mL
- MIC [8, 26]: > 256 µg/mL
- MIC [9]: 0.25 µg/mL (≈ 0.51 µM)
- MIC [10]: < 0.03 µg/mL
- MIC [11, 27]: > 256 µg/mL
- inhibition [12]: 0%
- MIC [13, 28]: > 256 µg/mL

Compound: O=C(Nc1ccc(Cl)c(C(=O)c2ccc(Cl)cc2)c1)c1cc(Cl)ccc1O
- IC90 [14]: 100 µM
- MIC [3]: 4 µg/mL (≈ 9.51 µM)
- MIC [3, 22]: 4 µg/mL (≈ 9.51 µM)
- MIC [4]: 0.5 µg/mL (≈ 1.19 µM)
- MIC [4, 23]: 0.5 µg/mL (≈ 1.19 µM)
- MIC [5]: 4 µg/mL (≈ 9.51 µM)
- MIC [6]: 16 µg/mL (≈ 38 µM)
- MIC [6, 24]: 16 µg/mL (≈ 38 µM)
- MIC [7]: 16 µg/mL (≈ 38 µM)
- MIC [7, 25]: 16 µg/mL (≈ 38 µM)
- MIC [8]: 16 µg/mL (≈ 38 µM)
- MIC [8, 26]: 16 µg/mL (≈ 38 µM)
- MIC [10]: < 0.03 µg/mL
- MIC [11]: 16 µg/mL (≈ 38 µM)
- MIC [11, 27]: 16 µg/mL (≈ 38 µM)
- MIC [13]: 8 µg/mL (≈ 19 µM)
- MIC [13, 28]: 8 µg/mL (≈ 19 µM)
- MIC [15]: >4 µg/mL

Compound: O=C(c1ccc(Cl)cc1)c1cc(NC(=O)c2cc(Cl)cc(Br)c2O)c(Cl)cc1Cl
- IC90 [14]: 100 µM
- inhibition [1]: 92%
- MIC [2]: 0.25 µg/mL (≈ 0.468 µM)
- MIC [3, 22]: 0.25 µg/mL (≈ 0.468 µM)
- MIC [4, 23]: 0.5 µg/mL (≈ 0.936 µM)
- MIC [5]: 0.25 µg/mL (≈ 0.468 µM)
- MIC [6, 24]: 16 µg/mL (≈ 30 µM)
- MIC [7, 25]: 16 µg/mL (≈ 30 µM)
- MIC [8, 26]: 16 µg/mL (≈ 30 µM)
- MIC [9]: 0.25 µg/mL (≈ 0.468 µM)
- MIC [10]: < 0.03 µg/mL
- MIC [11, 27]: 16 µg/mL (≈ 30 µM)
- inhibition [12]: 90%
- MIC [13, 28]: 8 µg/mL (≈ 15 µM)

Compound: O=C(Nc1ccc(C(F)(F)F)cc1)N1CCN(c2nc(CCc3ccccc3)nc3sc4c(c23)CCCC4)CC1
- inhibition [1]: 90%
- inhibition [12]: 0%

Compound: Cc1ccc(C(C)C)c(Oc2ccccc2NC(=O)c2cc(I)cc(I)c2O)c1
- IC90 [14]: < 25 µM
- MIC90 [2]: 13 µM (≈ 7.97 µg/mL)
- MIC90 ([3]; Staphylococcus aureus, ATCC 33592): 3.3 µM (≈ 2.02 µg/mL)
- MIC90 ([4]; Mycolicibacterium smegmatis, BCRC 11565): 13 µM (≈ 7.97 µg/mL)
- IC50 [16]: 27.8 µM
- MIC [6, 24]: 16 µg/mL (≈ 26.1 µM)
- IC50 [17]: 7.2 µM
- MIC [7, 25]: 16 µg/mL (≈ 26.1 µM)
- MIC [8, 26]: 16 µg/mL (≈ 26.1 µM)
- MIC90 [9]: 1.6 µM (≈ 0.981 µg/mL)
- Ki [18]: 98 µM
- MIC [10]: < 0.03 µg/mL
- MIC [11, 27]: 16 µg/mL (≈ 26.1 µM)
- IC50 [19]: 27.8 µM
- IC50 [20]: 27.8 µM
- MIC90 ([13]; Escherichia coli): > 512 µM
- IC50 [21]: 27.8 µM
- MIC90 ([15]; Staphylococcus aureus, ATCC 29213): 6.5 µM (≈ 3.99 µg/mL)

Compound: C(=C\c1nc([P+](c2ccccc2)(c2ccccc2)c2ccccc2)c(N2CCCCCC2)o1)/c1ccccc1
- inhibition [1]: 97%
- inhibition [12]: 0%

Compound: Cc1ccc(-c2cc(C(=O)Oc3cccc(C)c3)no2)cc1
- inhibition [1]: 96%
- inhibition [12]: 0%

Compound: O=C(Nc1cc(Cl)ccc1Oc1ccc(Cl)c2ccccc12)c1cc(I)cc(I)c1O
- IC90 [14]: 50 µM
- MIC [2]: ≤ 0.03 µg/mL
- MIC [3, 22]: ≤ 2 µg/mL
- MIC [4, 23]: 0.5 µg/mL (≈ 0.74 µM)
- MIC [5]: 4 µg/mL (≈ 5.92 µM)
- MIC [6, 24]: 16 µg/mL (≈ 23.7 µM)
- MIC [7, 25]: 16 µg/mL (≈ 23.7 µM)
- MIC [8, 26]: 16 µg/mL (≈ 23.7 µM)
- MIC [9]: ≤ 0.03 µg/mL
- MIC [10]: < 0.03 µg/mL
- MIC [11, 27]: 16 µg/mL (≈ 23.7 µM)
- MIC [13, 28]: 8 µg/mL (≈ 11.8 µM)
